This is an account of results in article PMC11295983 (ESMO Open, 2024).

Like-named read-outs stand apart in the source and are kept apart here.

One data set concerns advanced solid tumors. The data set is described as follows: Investigator-assessed tumor response per RECIST v1.1, FIGHT-101 part 3. The class given is in vivo, human.
In a further data set the target is phosphorylated FGFR2α (Homo sapiens, UniProt P21802). The class given is cell-based. Summed up:
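Patients take oral pemigatinib once daily on 21-day cycles, continuous or intermittent, with combination therapy (e.g. i.v. docetaxel 75 mg/m² q3w, i.v. pembrolizumab 200 mg q3w). Steady-state trough is cycle 1 day 14, 0-24 h. Values are mean (SE) inhibition.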

The test system of data set [1] is patients with advanced solid tumor malignancies. Kind of data set: Safety and tolerability. The format is in vivo, human. Summed up:
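Patients are ≥18 years with solid tumors that progressed after ≥1 prior line. They self-administer oral pemigatinib 9, 13.5 or 20 mg q.d. on 21-day cycles, continuous or intermittent, combined with chemotherapy, trastuzumab or anti-PD-1 antibody until progression or toxicity. Interruption and dose adjustment are allowed. AE frequency, duration and severity are summarized descriptively for patients receiving ≥1 dose.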

A further data set concerns advanced malignancies. The note with it: monotherapy, cited from earlier work.
Data set [2] deals with patients with advanced malignancies. The note with it: monotherapy, parts 1 and 2; cited from earlier work.
A further data set has as its system pFGFR2α. The note with it: based on in vivo experiments; no reference given; cited from earlier work.
[3] abbreviates: both the 9-mg and 13.5-mg doses of pemigatinib.

Chain of phosphorylated FGFR2α (P21802 431-767 limits assumed): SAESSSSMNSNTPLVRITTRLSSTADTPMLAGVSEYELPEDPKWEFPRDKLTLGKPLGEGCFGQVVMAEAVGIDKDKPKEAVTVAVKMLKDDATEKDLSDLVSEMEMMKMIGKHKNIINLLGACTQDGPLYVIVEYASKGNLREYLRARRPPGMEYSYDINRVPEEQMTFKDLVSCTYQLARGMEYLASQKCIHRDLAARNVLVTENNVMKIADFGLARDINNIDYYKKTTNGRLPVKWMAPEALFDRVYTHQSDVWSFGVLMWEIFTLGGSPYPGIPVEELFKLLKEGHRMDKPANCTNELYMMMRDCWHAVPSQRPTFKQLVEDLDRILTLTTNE

As for pemigatinib + docetaxel [Pemi/doc], the “ORR (95% CI)” value with advanced solid tumors (pemigatinib 13.5 mg ID) amounted to 14.3%. Besides, in the data set with advanced solid tumors (urothelial tract/bladder cancer, FGF10 amplification), the “DOR, individual responder” value was 12.5 months. Further, the “Inhibition of FGFR2α phosphorylation at trough of steady state” value (“Inhibition of FGFR2α phosphorylation” for short) at phosphorylated FGFR2α (setting [3]) is given as “exceeded 50%”. Moreover, in data set [1] (pemigatinib 13.5 mg ID), the “Alopecia (TEAE)” value is 3 (42.9) n (%), the “Anemia (TEAE)” value was 4 (57.1) n (%), the “Constipation (TEAE)” value was 3 (42.9) n (%) and the “Dehydration (TEAE)” value was 5 (71.4) n (%). For the same molecule, in data set [1] (pemigatinib 13.5 mg ID), the “Diarrhea (TEAE)” value is reported as 6 (85.7) n (%); the “Diarrhea TEAE, patients” value was 85.7%; the “Dose interruptions because of TEAEs, patients” value (from here on “Dose interruptions because”) was determined as 42.9%; the “Dysgeusia (TEAE)” value is given as 3 (42.9) n (%). In data set [1] (pemigatinib 13.5 mg ID), the “Fatigue (TEAE)” value is 6 (85.7) n (%); the “Fatigue TEAE, patients” value is listed as 85.7%; the “Hyperphosphatemia (TEAE)” value was 6 (85.7) n (%); the “Hyperphosphatemia TEAE, patients” value is given as 85.7%. Further, in data set [1] (pemigatinib 13.5 mg ID), the “Nausea (TEAE)” value is recorded as 4 (57.1) n (%); the “Neutropenia (TEAE)” value is given as 3 (42.9) n (%); the “Stomatitis TEAE, patients” value turned out to be 28.6%; the “TEAEs related to the combination partner, patients” value (“TEAEs related” for short) came out at 71.4%. Besides, in data set [1] (pemigatinib 13.5 mg ID), the “Taste disorder (TEAE)” value is listed as 3 (42.9) n (%), the “Vomiting (TEAE)” value is 3 (42.9) n (%) and the “Weight decreased (TEAE)” value is reported as 3 (42.9) n (%).

Take pemigatinib + trastuzumab [Pemi/tras]: the “ORR (95% CI)” value with advanced solid tumors (pemigatinib 13.5 mg ID) is recorded as 0%. For the same molecule, the “Inhibition of FGFR2α phosphorylation” value at phosphorylated FGFR2α (setting [3]) is listed as “exceeded 50%”. In addition, in data set [1] (pemigatinib 13.5 mg ID), the “Alopecia (TEAE)” value is 5 (83.3) n (%); the “Alopecia TEAE, patients” value is given as 83.3%; the “Anemia (TEAE)” value is recorded as 2 (33.3) n (%); the “Constipation (TEAE)” value is listed as 2 (33.3) n (%). Also, in data set [1] (pemigatinib 13.5 mg ID), the “Cough (TEAE)” value is given as 4 (66.7) n (%), the “Decreased appetite (TEAE)” value is listed as 3 (50.0) n (%), the “Diarrhea (TEAE)” value was 3 (50.0) n (%) and the “Dry eye (TEAE)” value is reported as 2 (33.3) n (%). For the same molecule, in data set [1] (pemigatinib 13.5 mg ID), the “Dry mouth (TEAE)” value is listed as 4 (66.7) n (%), the “Dyspepsia (TEAE)” value was 2 (33.3) n (%), the “Dyspnea (TEAE)” value is 2 (33.3) n (%) and the “Epistaxis (TEAE)” value is 2 (33.3) n (%). Also, in data set [1] (pemigatinib 13.5 mg ID), the “Fatigue (TEAE)” value is given as 2 (33.3) n (%); the “Fatigue TEAE, patients” value is 33.3%; the “Headache (TEAE)” value is on record as 2 (33.3) n (%); the “Hyperphosphatemia (TEAE)” value is given as 5 (83.3) n (%). In data set [1] (pemigatinib 13.5 mg ID), the “Hyperphosphatemia TEAE, patients” value amounted to 83.3%; the “Nausea (TEAE)” value is 2 (33.3) n (%); the “Pemigatinib-related TEAEs, patients” value stood at 83.3%; the “Pyrexia (TEAE)” value is given as 2 (33.3) n (%). In addition, in data set [1] (pemigatinib 13.5 mg ID), the “Sinusitis (TEAE)” value was 3 (50.0) n (%); the “Stomatitis (TEAE)” value is given as 2 (33.3) n (%); the “TEAEs related” value worked out at 50.0%; the “Taste disorder (TEAE)” value is 2 (33.3) n (%). Also, in data set [1] (pemigatinib 13.5 mg ID), the “Upper respiratory tract infection (TEAE)” value was 2 (33.3) n (%).

In the case of “pemigatinib + gemcitabine + cisplatin [Pemi/gem/cis]”, the “ORR (95% CI)” value with advanced solid tumors (Total (all pemigatinib doses)) came to 37.5%. Further, in the data set on advanced solid tumors (pemigatinib 13.5 mg ID, anal cancer, no detectable FGF/FGFR alterations), the “DOR, individual responder” value came out at 5.8 months. In addition, the “DOR, individual responder” value in the data set with advanced solid tumors (pemigatinib 13.5 mg ID, ovarian cancer, no detectable FGF/FGFR alterations) amounted to 6.6 months. At phosphorylated FGFR2α (pemigatinib 13.5 mg ID), the “Inhibition of FGFR2α phosphorylation” value amounted to 31%. In data set [1] (Total (all pemigatinib doses)), the “Alanine aminotransferase increased (TEAE)” value was 4 (50.0) n (%); the “Alopecia TEAE, patients” value is 12.5%; the “Anemia (TEAE)” value is listed as 8 (100.0) n (%); the “Aspartate aminotransferase increased (TEAE)” value is 4 (50.0) n (%). In data set [1] (Total (all pemigatinib doses)), the “Blood creatinine increased (TEAE)” value was 5 (62.5) n (%), the “Constipation (TEAE)” value is reported as 5 (62.5) n (%), the “Dehydration (TEAE)” value was 3 (37.5) n (%) and the “Diarrhea (TEAE)” value is reported as 4 (50.0) n (%). In addition, in data set [1] (Total (all pemigatinib doses)), the “Dizziness (TEAE)” value is on record as 3 (37.5) n (%); the “Dose interruptions because” value is on record as 87.5%; the “Dose reductions because of TEAEs, patients” value was 12.5%; the “Dry mouth (TEAE)” value was 3 (37.5) n (%). In addition, in data set [1] (Total (all pemigatinib doses)), the “Fatigue (TEAE)” value is 5 (62.5) n (%); the “Hyperphosphatemia (TEAE)” value is 4 (50.0) n (%); the “Hyperphosphatemia TEAE, patients” value was 50.0%; the “Hypokalemia (TEAE)” value is 3 (37.5) n (%). For the same molecule, in data set [1] (Total (all pemigatinib doses)), the “Hyponatremia (TEAE)” value was 4 (50.0) n (%); the “Nausea (TEAE)” value is reported as 5 (62.5) n (%); the “Neutropenia (TEAE)” value is 4 (50.0) n (%); the “Pemigatinib-related TEAEs, patients” value amounted to 87.5%. Further, in data set [1] (Total (all pemigatinib doses)), the “Stomatitis (TEAE)” value is reported as 3 (37.5) n (%); the “TEAEs related” value was determined as 100.0%; the “Thrombocytopenia (TEAE)” value is recorded as 5 (62.5) n (%); the “Vomiting (TEAE)” value is recorded as 3 (37.5) n (%). In data set [1] (Total (all pemigatinib doses)), the “White blood cell count decreased (TEAE)” value is reported as 4 (50.0) n (%). In addition, the “Anemia TEAE, patients” value in data set [1] (pemigatinib 13.5 mg ID) amounted to 100.0%.

“pemigatinib + pembrolizumab [Pemi/pembro]”: in the data set with advanced solid tumors (Total (all pemigatinib doses)), the “ORR (95% CI)” value came to 26.9%. Further, in the data set with advanced solid tumors (pemigatinib 13.5 mg ID, urothelial tract/bladder cancer, FGFR3 p.S249C mutation), the “DOR, individual responder” value is reported as 50.3 months. The “Inhibition of FGFR2α phosphorylation” value at phosphorylated FGFR2α (setting [3]) was “exceeded 50%”. Moreover, in data set [1] (Total (all pemigatinib doses)), the “Alanine aminotransferase increased (TEAE)” value is 8 (30.8) n (%), the “Alopecia (TEAE)” value is listed as 11 (42.3) n (%), the “Anemia (TEAE)” value is 12 (46.2) n (%) and the “Aspartate aminotransferase increased (TEAE)” value is recorded as 8 (30.8) n (%). In data set [1] (Total (all pemigatinib doses)), the “Decreased appetite (TEAE)” value is listed as 11 (42.3) n (%); the “Diarrhea (TEAE)” value is 12 (46.2) n (%); the “Dose interruptions because” value stood at 57.7%; the “Dose reductions because of TEAEs, patients” value is recorded as 7.7%. Also, in data set [1] (Total (all pemigatinib doses)), the “Dry eye (TEAE)” value is 8 (30.8) n (%); the “Dry mouth (TEAE)” value is given as 9 (34.6) n (%); the “Fatigue TEAE, patients” value came out at 26.9%; the “Hyperphosphatemia (TEAE)” value is reported as 19 (73.1) n (%). Moreover, in data set [1] (Total (all pemigatinib doses)), the “Pemigatinib-related TEAEs, patients” value came to 88.5%; the “Stomatitis (TEAE)” value is 9 (34.6) n (%); the “TEAEs related” value turned out to be 69.2%. In addition, in data set [1] (pemigatinib 13.5 mg CD), the “Alopecia TEAE, patients” value came to 55.6%; the “Dry mouth TEAE, patients” value was determined as 55.6%; the “Hyperphosphatemia TEAE, patients” value is listed as 55.6%. The “Hyperphosphatemia TEAE, patients” value in data set [1] (pemigatinib 13.5 mg ID) is listed as 78.6%.

For the molecule pemigatinib + retifanlimab [Pemi/reti], the “ORR (95% CI)” value in the data set on advanced solid tumors (Total (all pemigatinib doses)) worked out at 11.1%. Further, the “DOR, individual responder” value with advanced solid tumors (pemigatinib 13.5 mg CD, ovarian cancer, no detectable FGF/FGFR alterations) is 4.2 months. Further, the “DOR, individual responder” value in the data set on advanced solid tumors (pemigatinib 13.5 mg CD, urothelial cancer, FGF3/4/19 amplification) was determined as 8.3 months. Moreover, in data set [1] (Total (all pemigatinib doses)), the “Alopecia (TEAE)” value is on record as 6 (33.3) n (%), the “Dehydration (TEAE)” value was 8 (44.4) n (%), the “Diarrhea (TEAE)” value is 7 (38.9) n (%) and the “Dry mouth (TEAE)” value is 9 (50.0) n (%). In addition, in data set [1] (Total (all pemigatinib doses)), the “Fatigue (TEAE)” value was 11 (61.1) n (%); the “Hyperphosphatemia (TEAE)” value is 11 (61.1) n (%); the “Hyperphosphatemia TEAE, patients” value came to 61.1%; the “Hypomagnesemia (TEAE)” value was 6 (33.3) n (%). Further, in data set [1] (Total (all pemigatinib doses)), the “Pemigatinib-related TEAEs, patients” value worked out at 94.4%; the “Stomatitis (TEAE)” value was 12 (66.7) n (%); the “Stomatitis TEAE, patients” value worked out at 66.7%; the “TEAEs related” value came to 88.9%. In data set [1] (pemigatinib 13.5 mg CD), the “Stomatitis TEAE, patients” value was 77.8%.

`CCN1C(=O)N(c2c(F)c(OC)cc(OC)c2F)Cc2cnc3[nH]c(CN4CCOCC4)cc3c21` [pemigatinib]: in the data set on advanced malignancies (128 patients in parts 1 or 2), the “Patients with partial responses (PRs)” value is 9.4%. Besides, in the data set with advanced malignancies (parts 1 or 2), the “ORR among patients with FGFR mutations” value is recorded as 23.1% and the “ORR among patients with FGFR rearrangements” value was 25.0%. Further, in data set [2], the “Alopecia, patients” value is 31.3%; the “Diarrhea, patients” value is recorded as 32.0%; the “Dose reductions, patients” value is 4.6%; the “Dry mouth, patients” value was 38.3%. Moreover, in data set [2], the “Fatigue, patients” value is listed as 39.1%; the “Hyperphosphatemia, patients” value is 75.0%; the “Patients who discontinued pemigatinib because of TEAEs” value was 10.2%; the “Pemigatinib interruption used to manage TEAEs, patients” value is reported as 51.6%. In addition, the “Stomatitis, patients” value in data set [2] is 34.4%. In addition, the 50% inhibitory concentration (IC50) in the data set on pFGFR2α was 22.6 nM.

For orientation: IC50 means the concentration that gives 50% inhibition.
